≈ marks a conversion by molar mass, not a printed value.

The first test relates to Escherichia coli. Nature of the test: Inhibition of Escherichia coli dihydroneopterin aldolase assessed as [14C]glycolaldehyde formation using [14C]neopterin substrate by scintillation counting. Summed up: (§1)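 Enzyme from E. coli B grown in corn steep liquor medium with methionine and glutamic acid, homogenized, cleared of debris and heat-treated. Substrate is 14C-neopterin with unlabeled neopterin, reduced by dithionite to dihydroneopterin in ammonium acetate pH 9.6 with EDTA and mercaptoethanol. Test pteridines are dithionite-reduced. Incubation runs 30 min at 37 °C in the dark and is stopped with Norit A in 2 N acetic acid. The supernatant is scintillation counted.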
Consider `CCOC(OCC)C1=Nc2c(O)nc(N)nc2NC1`, for which the ID50 is over 50 mg/L.

Regarding `Nc1nc(O)c2c(n1)NC(O)C(C(=O)O)=N2` (stereo unspecified), the ID50 is over 50 mg/L.

For the compound `Nc1nc2c(c(=O)[nH]1)N=C(CO)CN2`, the ID50 came out at 30 mg/L (≈ 154 µM).

For `OCC1=Nc2c(O)nc(S)nc2NC1`, the ID50 was over 50 mg/L.

Turning to `Nc1nc(O)c2c(n1)NCC(CCCc1ccccc1)=N2`, the ID50 is over 50 mg/L.

Consider `CC(C)C1=Nc2c(N)nc(N)nc2NC1C(C)C` (stereo unspecified), for which the ID50 is over 50 mg/L.

Take `CC1(C)Nc2nc(N)nc(O)c2N=C1CO`: the ID50 was determined as 1 mg/L (≈ 4.48 µM).

Consider `Nc1nc(O)c2c(n1)NCC=N2`, for which the ID50 is over 50 mg/L.

`CC1=Nc2c(O)nc(N)nc2NC1`: the ID50 was over 50 mg/L.

With `Nc1nc(O)c2c(n1)NC(CO)C=N2` (stereo unspecified), the ID50 is over 50 mg/L.

Turning to `CCCCCCCCC1=Nc2c(O)nc(N)nc2NC1`, the ID50 was over 50 mg/L.

Consider `Nc1nc(O)c2c(n1)NCC(C(=O)O)=N2`, for which the ID50 is over 50 mg/L.

On to `Nc1nc(O)c2c(n1)NCC(/C=N/O)=N2`, for which the ID50 is over 50 mg/L.

As to `NC(=O)C1=Nc2c(O)nc(N)nc2NC1`, the ID50 came out at 5 mg/L (≈ 24 µM).

On to `Nc1nc(N)c2c(n1)NCC(CO)=N2`, for which the ID50 is over 50 mg/L.

For the next test, the system named is Escherichia coli. Nature of the test: Inhibition of Escherichia coli dihydroneopterin aldolase assessed as [14C]glycolaldehyde formation using [14C]neopterin substrate at 50 ug/ml by scintillation counting. Summed up: as §1
What is called inhibition is the share of the control response that was lost under treatment. Take `Nc1nc2c(c(=O)[nH]1)N=C(C=O)CN2`: the inhibition was 75%.
